In data set [1] the test system is A-375. Put plainly: Cytotoxicity against human A375 cells assessed as cell survival at 1 to 5 uM after 12 hrs by MTT assay relative to control. Format: functional, cell-based. Put shortly: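 A375 cells seeded at 10,000 per well, attached overnight, then exposed in triplicate to 0, 1, 3 or 5 μM for 0, 12 or 24 h; viability by MTT absorbance versus untreated control; IC50 taken as mean of dose-response curves from three experiments.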
On the technique in general: Formazan colour is commonly taken as a measure of viable cells.

Data set [2] relates to A-375. Put plainly: Cell cycle arrest in human A375 cells assessed as accumulation at G2/M phase after 24 hrs by propidium iodide staining-based flow cytometry (reference value: 15.2 +/- 0.6%). In kind it is functional.
The subject of data set [3] is A-375. Put plainly: Cell cycle arrest in human A375 cells assessed as accumulation at sub-G1 phase after 24 hrs by propidium iodide staining-based flow cytometry (reference value: 7.7 +/- 0.1%). In kind it is functional. On the technique in general: In flow cytometry, cells or beads pass a laser one at a time.
Data set [4] deals with A-375. Put plainly: Cell cycle arrest in human A375 cells assessed as accumulation at G1 phase after 24 hrs by propidium iodide staining-based flow cytometry (reference value: 65.3 +/- 0.1%). Format: functional.
In data set [5] the test system is A-375. The data set can be described thus: Cytotoxicity against human A375 cells assessed as cell survival at 5 uM after 24 hrs by MTT assay relative to control. As to conditions: A-375, 24 h, read-out: Survival. In kind it is functional. The gist of the method: (§1)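 Cells exposed to agent at 5 µM for 24 h, then growth and viability measured by MTT assay. Survival given as percent of untreated control.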

In data set [6] the test system is A-375. Put plainly: Cell cycle arrest in human A375 cells assessed as accumulation at S phase after 24 hrs by propidium iodide staining-based flow cytometry (reference value: 11.8 +/- 0.1%). Format: functional.
In a further data set the test system is B16. The data set can be described thus: Cytotoxicity against mouse B16 cells assessed as cell survival at 5 uM after 24 hrs by MTT assay relative to control. Format: functional. The settings on record: B16, 24 h, read-out: Survival. The gist of the method:
as §1

Another data set relates to HEK-293T. Put plainly: Cytotoxicity against human 293T cells assessed as cell survival at 5 uM after 24 hrs by MTT assay relative to control. Format: functional. As to conditions: read-out: Survival. The gist of the method:
as §1

The nature of data set [7]: Cytotoxicity against human skin fibroblasts assessed as cell survival at 5 uM after 24 hrs by MTT assay relative to control. Also on record: species or system Skin fibroblast. The settings on record: read-out: Survival. The gist of the method:
as §1

The next data set concerns A2058. Put plainly: Cytotoxicity against human A2058 cells assessed as cell survival at 5 uM after 24 hrs by MTT assay relative to control. The settings on record: A2058, 24 h, read-out: Survival. Format: functional. Put shortly: as §1
A short description of data set [8]: Cytotoxicity against human RPMI7951 cells assessed as cell survival at 5 uM after 24 hrs by MTT assay relative to control. Format: functional. As to conditions: RPMI-7951, 24 h, read-out: Survival. Put shortly:
as §1

A further data set deals with Ca9-22. Put plainly: Cytotoxicity against human Ca9-22 cells assessed as cell survival at 5 uM after 24 hrs by MTT assay relative to control. Format: functional. As to conditions: Ca9-22, 24 h, read-out: Survival. The gist of the method:
as §1

For the next data set, the system named is A549. Put plainly: Cytotoxicity against human A549 cells assessed as cell survival at 5 uM after 24 hrs by MTT assay relative to control. Format: functional. The settings on record: A549, 24 h, read-out: Survival. The gist of the method: as §1

Activity calls are given as the source filed them. No cut-off for these calls is given here.

`COc1cc2c(cc1OC/C=C/Cn1cc(-c3ccccc3OC)nn1)N=C[C@@H]1CCCN1C2=O`: the outcome with A-375 [1] was inactive. In addition, the Activity was found to be 5.1% in the data set on A-375 [2], 17.3% in the data set on A-375 [3], 69.5% in the data set with A-375 [4] and 8.1% in the data set on A-375 [6]. For the same compound, the viability at 5 µM is 58.4% in the data set with A-375 [5]; 98.9% with B16; 55% in the data set on HEK-293T; 57.9% with A2058; 83% in [8]; 95.6% in the data set with Ca9-22. For the same compound, the viability at 5 µM in the data set on A549 turned out to be 91%. Further, the viability at 24 h, 5 µM in [7] came out at 100%.

`COc1cccc(-c2cn(C/C=C/COc3cc4c(cc3OC)C(=O)N3CCC[C@H]3C=N4)nn2)c1`: in the data set on A-375 [1], the outcome was inactive. The Activity is recorded as 3.5% in the data set with A-375 [2], 17.6% in the data set on A-375 [3], 71.4% in the data set on A-375 [4] and 7.5% in the data set with A-375 [6]. The viability at 5 µM with A-375 [5] was 58.3%; in the data set with B16 it was 107%; in the data set on HEK-293T it was 40%; with A2058 it was 62.8%; in data set [8], 87.2%; in the data set with Ca9-22, 97.5%. Besides, the viability at 5 µM in the data set with A549 amounted to 86%. In addition, the viability at 24 h, 5 µM in data set [7] was determined as 107%.

For the compound `COc1ccc(-c2cn(C/C=C/COc3cc4c(cc3OC)C(=O)N3CCC[C@H]3C=N4)nn2)cc1`, the outcome with A-375 [1] was inactive. Further, the Activity in the data set on A-375 [2] is given as 5.1%; in the data set with A-375 [3] it was 13.9%; with A-375 [4] it was 73.6%; in the data set with A-375 [6], 7.4%. The viability at 5 µM in the data set on A-375 [5] amounted to 69.2%; in the data set on B16 it was 75.2%; in the data set on HEK-293T, 40%; in the data set with A2058 it was 49.2%; in data set [8], 80.1%; in the data set on Ca9-22, 84.1%. Moreover, the viability at 5 µM in the data set with A549 amounted to 81%. The viability at 24 h, 5 µM in data set [7] worked out at 104%.

In the case of `COc1cc2c(cc1O)N=C[C@@H]1CCCN1C2=O`, the viability at 5 µM is 52.2% with A-375 [5]; 66.8% in the data set on B16; 55.2% in the data set on HEK-293T; 54.8% in the data set on A2058; 61.6% in data set [8]; 94.4% in the data set with Ca9-22. In the data set with A549, the viability at 5 µM stood at 85.4%. For the same compound, the viability at 24 h, 5 µM in [7] was determined as 89.7%.

As for `COc1cc2c(cc1OC/C=C/Cn1cc(-c3ccccc3)nn1)N=C[C@@H]1CCCN1C2=O`, the outcome in the data set with A-375 [1] was inactive. The Activity in the data set with A-375 [2] is on record as 5.5%; with A-375 [3] it was 7%; with A-375 [4], 77.8%; with A-375 [6], 9.7%. Further, the viability at 5 µM with A-375 [5] is 69.6%; with B16 it was 33.9%; with HEK-293T it was 78%; in the data set on A2058 it was 53.3%; in data set [8] it was 79.1%; with Ca9-22, 61.2%. Further, the viability at 5 µM in the data set on A549 was determined as 70%. In addition, the viability at 24 h, 5 µM in [7] is 93%.
